SKKanGAS inh: inhibitors of SKKanGAS S. pyogenes growth in kanamycin (SK-promoter or general growth effect); BacTiter-Glo, 6 h; inhibition, % at 7.5 µM; 300,000 tested, 1.3% active; AID 1662;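 active = mean replicate score, as percent of positive control median, at least 50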;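 note: strain carries kanamycin resistance gene driven by streptokinase promoter and grows in 40 µg/ml kanamycin; loss of luminescence reflects streptokinase promoter inhibition or plain growth inhibition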
Beta apoptosis: blocks beta cell apoptosis. INS-1E cytokine-induced death, ATP luminescence, 48 h; percent of positive-control rescue, neutral wells zero. protection from apoptosis, % (no concentration beside the values). 300,000 tested, 0.8% active. AID 435005;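 active = Every replicate reaches about 75%, or at least half do and their mean reaches it too, limit read from the data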;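 note: higher means more ATP so stronger rescue from cytokine killing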
Mdm2-MdmX inh: inhibitors of human Mdm2/MdmX interaction; O15151+Q00987; SaOS-2 split-luciferase Mdm2/MdmX complementation, luminescence; inhibition, % at 8 µM; 330,000 tested, 3% active;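 active = inhibition of at least 50% at 8 µM in the primary screen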
Target sequence (O15151 whole entry, looked up): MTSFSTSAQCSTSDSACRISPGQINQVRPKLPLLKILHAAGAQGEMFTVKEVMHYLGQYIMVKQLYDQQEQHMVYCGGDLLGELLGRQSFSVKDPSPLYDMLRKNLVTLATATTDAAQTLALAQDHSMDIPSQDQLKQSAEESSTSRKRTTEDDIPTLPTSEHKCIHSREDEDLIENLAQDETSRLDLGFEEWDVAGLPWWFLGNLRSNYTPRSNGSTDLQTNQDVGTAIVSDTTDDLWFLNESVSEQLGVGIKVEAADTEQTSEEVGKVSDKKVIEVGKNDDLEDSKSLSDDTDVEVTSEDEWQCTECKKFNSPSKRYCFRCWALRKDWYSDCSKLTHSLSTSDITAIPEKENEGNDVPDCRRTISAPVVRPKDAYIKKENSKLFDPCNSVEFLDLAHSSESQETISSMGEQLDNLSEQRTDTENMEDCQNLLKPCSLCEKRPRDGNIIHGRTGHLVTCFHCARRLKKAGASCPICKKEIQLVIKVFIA
Target sequence (Q00987 whole entry, looked up): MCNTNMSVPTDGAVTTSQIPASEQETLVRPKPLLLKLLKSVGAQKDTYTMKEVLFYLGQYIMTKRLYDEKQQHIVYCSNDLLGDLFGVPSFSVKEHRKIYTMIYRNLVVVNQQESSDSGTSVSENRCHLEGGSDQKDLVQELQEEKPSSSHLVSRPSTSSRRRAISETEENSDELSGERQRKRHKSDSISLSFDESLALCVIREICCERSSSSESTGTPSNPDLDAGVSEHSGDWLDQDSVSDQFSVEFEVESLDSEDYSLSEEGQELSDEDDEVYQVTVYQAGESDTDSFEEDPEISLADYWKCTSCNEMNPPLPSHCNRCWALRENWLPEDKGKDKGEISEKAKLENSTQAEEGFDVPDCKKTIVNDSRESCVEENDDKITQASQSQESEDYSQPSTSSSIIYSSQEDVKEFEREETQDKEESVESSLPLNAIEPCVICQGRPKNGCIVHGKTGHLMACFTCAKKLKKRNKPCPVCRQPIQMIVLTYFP
T cruzi inh: T. cruzi replication inhibition. T. cruzi beta-gal in NIH3T3, luminescence, 90 h. inhibition, % (test concentration not listed). 300,000 tested, 1.4% active. AID 1885;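 active = mean inhibition across valid replicates above about 55%, limit read from the data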;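 note: signal also drops with host cell toxicity which is not excluded here; higher percent means less beta-gal luminescence so fewer parasites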
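System – NIH/3T3 host cells with β-galactosidase reporter T. cruzi · Doses – single 50 nL compound addition per well in DMSO · Reagent – 5000 T. cruzi trypomastigotes/well · Medium – Low-serum DMEM with 2% FBS · Timing – ≥90 h infection period, 3 h prior cell attachment · Evaluation – parasite load inhibition, % · Technique – GalScreen luminescence, 60 min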
CSC inhib: cancer stem cell inhibition. AID 2717. cancer stem cell-like cells viability, luminescence. 300,000 tested, 1.1% active. inhibition, % at 7.5 µM; in the data active = inhibition above about 75%; tested in HMLE shEcad cells
Lmaj promast: Leishmania major promastigote growth inhibition | Leishmania major promastigotes, resazurin fluorescence viability | inhibition, % at 10 µM | 200,000 tested, 9% active | AID 1063; in the data active = inhibition above about 50%;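 note: promastigotes grown with compound for 44 hours at 28 °C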
Hits are given with their value. An excerpt weighted towards active compounds, which were near 9.4% of everything screened.

O=C(CCNC(=O)c1ccccc1Cl)Nc1cccc(C(F)(F)F)c1 was read as SKKanGAS inh inactive, Beta apoptosis inactive, Mdm2-MdmX inh inactive, T cruzi inh inactive, CSC inhib inactive and Lmaj promast 65.2.
Screening COc1ccccc1N(C)S(=O)(=O)c1ccc(C(=O)NCC(C)C)cc1 returned SKKanGAS inh inactive, Beta apoptosis inactive, Mdm2-MdmX inh inactive, T cruzi inh inactive, CSC inhib inactive and Lmaj promast 92.5.
For CCOC(=O)CN1C(=O)N[C@@H](c2cccc(C(F)(F)F)c2)C(C(=O)OC)=C1C the results were SKKanGAS inh inactive, Beta apoptosis inactive, Mdm2-MdmX inh inactive and T cruzi inh inactive.
COc1ccc(CCNC(=O)CN2C(=O)NC(C)(c3ccc([N+](=O)[O-])cc3)C2=O)cc1 (stereo not given) was read as SKKanGAS inh inactive, Beta apoptosis inactive, Mdm2-MdmX inh inactive, T cruzi inh inactive, CSC inhib inactive and Lmaj promast inactive.
For Fc1ccccc1-c1nc(N2CCCCC2)c2ccccc2n1 the results were SKKanGAS inh inactive, Beta apoptosis inactive, Mdm2-MdmX inh inactive, T cruzi inh inactive, CSC inhib inactive and Lmaj promast inactive.
`COc1cccc(OC)c1OCCCCN1CCCC1` gave SKKanGAS inh inactive, Beta apoptosis inactive, Mdm2-MdmX inh inactive, T cruzi inh inactive, CSC inhib inactive and Lmaj promast 66.
`Cc1ccsc1C(=O)Nc1nnc(-c2ccco2)o1` gave SKKanGAS inh 83.1, Beta apoptosis inactive, Mdm2-MdmX inh inactive, T cruzi inh inactive, CSC inhib inactive and Lmaj promast 87.7.
`Cc1cccn2c(=O)c3cc(C(=O)NCc4ccco4)c(=N)n(CCc4ccccc4)c3nc12` gave Mdm2-MdmX inh inactive.
Screening CCCC(=O)Oc1ccc(C2NC(=O)c3ccccc3O2)cc1 (stereo not given) returned SKKanGAS inh inactive, Beta apoptosis inactive, Mdm2-MdmX inh inactive, T cruzi inh inactive and CSC inhib inactive.
Screening Cc1ccc(CC(=O)O/N=C(\N)Cc2ccc([N+](=O)[O-])cc2)cc1 returned SKKanGAS inh inactive, Beta apoptosis inactive, Mdm2-MdmX inh inactive, T cruzi inh inactive, CSC inhib inactive and Lmaj promast inactive.
CC(C)[C@@H]1CC[C@@H](C)c2c(-c3ccccc3)n[nH]c21 was read as SKKanGAS inh 88, Beta apoptosis inactive, Mdm2-MdmX inh inactive, T cruzi inh inactive, CSC inhib 101 and Lmaj promast inactive.
For O=C1CCC(C(=O)NCCCn2ccnc2)N1 (stereo not given) the results were SKKanGAS inh inactive, Beta apoptosis inactive, Mdm2-MdmX inh inactive, T cruzi inh inactive, CSC inhib inactive and Lmaj promast 66.
For COc1cc(CNC2CCCCCCC2)cc(Cl)c1OCC(N)=O the results were SKKanGAS inh inactive, Beta apoptosis inactive, Mdm2-MdmX inh inactive, T cruzi inh inactive and CSC inhib inactive.
For O=C(Oc1ccc(Cl)c2cccnc12)N1CCCCCC1 the results were SKKanGAS inh inactive, Beta apoptosis inactive, Mdm2-MdmX inh inactive, T cruzi inh inactive and Lmaj promast inactive.
O=C(COC(=O)Cn1cnc2ccccc2c1=O)Nc1cc(Cl)ccc1[N+](=O)[O-] was read as SKKanGAS inh inactive, Beta apoptosis inactive, T cruzi inh inactive, CSC inhib inactive and Lmaj promast inactive.
NS(=O)(=O)c1cccc(NC(=O)CC23CC4CC(C2)CC(CC(=O)Nc2cccc(S(N)(=O)=O)c2)(C4)C3)c1 was read as SKKanGAS inh inactive, Beta apoptosis inactive, Mdm2-MdmX inh inactive, T cruzi inh inactive and CSC inhib inactive.
For CC(/C=N/Nc1nncc(=O)[nH]1)=C\c1ccccc1 the results were SKKanGAS inh inactive, Beta apoptosis inactive, Mdm2-MdmX inh inactive, T cruzi inh inactive, CSC inhib inactive and Lmaj promast inactive.
Screening O=C(COC(=O)c1ccc2c(c1)C(=O)N(Cc1ccncc1)C2=O)Nc1ccccc1[N+](=O)[O-] returned SKKanGAS inh inactive, Beta apoptosis inactive, Mdm2-MdmX inh inactive, T cruzi inh inactive, CSC inhib inactive and Lmaj promast 54.
O=C(c1cccnc1)N1CCN(CCCc2ccccc2)CC1 was read as SKKanGAS inh inactive, Beta apoptosis inactive, Mdm2-MdmX inh inactive, T cruzi inh inactive, CSC inhib inactive and Lmaj promast 80.
Cc1ccc(Nc2c([N+](=O)[O-])cc(C(=O)N3CC(=O)Nc4ccccc43)cc2[N+](=O)[O-])c(C)c1 was read as SKKanGAS inh inactive, Beta apoptosis inactive, Mdm2-MdmX inh inactive, T cruzi inh inactive, CSC inhib inactive and Lmaj promast 88.
O=C1CSC(c2cccc([N+](=O)[O-])c2)N1CCN1CCCCC1 (stereo not given) was read as SKKanGAS inh inactive, Beta apoptosis inactive, Mdm2-MdmX inh inactive, T cruzi inh inactive, CSC inhib inactive and Lmaj promast 85.4.
COc1ccccc1C1C2=C(CCCC2=O)N(CC(=O)O)C2=C1C(=O)CCC2 was read as SKKanGAS inh inactive, Beta apoptosis inactive, Mdm2-MdmX inh inactive, T cruzi inh inactive and CSC inhib inactive.
`CN1CCC(Oc2ccccc2Sc2ccc(C(F)(F)F)cc2)CC1` gave SKKanGAS inh inactive, Beta apoptosis inactive, Mdm2-MdmX inh inactive, T cruzi inh inactive, CSC inhib 75.3 and Lmaj promast 99.2.
`COc1ccc(NC(=O)c2cc(-c3cc(C)c(C)cc3O)n[nH]2)c(OC)c1` gave SKKanGAS inh inactive, Mdm2-MdmX inh inactive and T cruzi inh inactive.
`CCn1c(C)nc2cc(C(=O)N/N=C/c3ccc(OC)c(O)c3)ccc21` gave SKKanGAS inh inactive, Beta apoptosis inactive, Mdm2-MdmX inh inactive, T cruzi inh inactive, CSC inhib inactive and Lmaj promast 63.
COc1cccc(C(=O)N/N=C/c2ccc(Oc3ccc([N+](=O)[O-])cn3)c(OC)c2)c1 was read as SKKanGAS inh inactive, Beta apoptosis inactive, Mdm2-MdmX inh inactive, T cruzi inh inactive and Lmaj promast inactive.
`CC(C)CNC(=O)C1CCN(Cc2ccc(OCc3ccccc3)cc2)CC1` gave SKKanGAS inh inactive, Beta apoptosis inactive, Mdm2-MdmX inh inactive, T cruzi inh inactive, CSC inhib inactive and Lmaj promast inactive.
For CC(=O)Nc1ccc(NC(=O)CSc2ncc(C(=O)Nc3ccc(F)cc3)c(=O)n2C)cc1 the results were SKKanGAS inh inactive, Beta apoptosis inactive, Mdm2-MdmX inh inactive, T cruzi inh inactive and CSC inhib inactive.
FC(F)(F)c1cccc(CNC2c3ccccc3-c3ccccc32)c1 was read as SKKanGAS inh 75, Beta apoptosis inactive, Mdm2-MdmX inh inactive, T cruzi inh inactive and CSC inhib inactive.
Screening COc1ccc(OC)c(N(CC(=O)Nc2ccccc2F)S(=O)(=O)c2ccccc2)c1 returned SKKanGAS inh inactive, Beta apoptosis inactive, Mdm2-MdmX inh inactive, T cruzi inh inactive and CSC inhib inactive.
For COc1cc(/C=N/NC(=O)c2ccc(O)cc2)ccc1OCC(=O)N1CC(C)OC(C)C1 (stereo not given) the results were SKKanGAS inh inactive, Beta apoptosis inactive, Mdm2-MdmX inh inactive, T cruzi inh inactive and CSC inhib inactive.

From PubChem
